Experiments:
KB = experiment: Cytotoxicity against KB-ATCC cell lines after a 3-day incubation; format: functional; details: Homo sapiens, 72 h, read-out: ID50 (the source's name)
Method in brief: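 KB-ATCC cells were incubated with compound for 3 days. The read-out was cell number, and ID50 was taken as the concentration giving a 50% reduction.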

[1] = target: DNA topoisomerase II (Homo sapiens) (UniProt P11388+Q02880); experiment: Inhibition of human DNA topoisomerase II activity; format: protein assay
Method in brief: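 Each compound was tested in triplicate at 5, 10, 25, 50 and 100 µM. ID50 was set from the degree of inhibition seen at these concentrations.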

Nucleic Acid = experiment: Percent of cellular protein-DNA complex formation at concentration of 20 uM; format: functional; details: Homo sapiens

SMILES | ID50 [1] [µM] | IC50 (KB) [µM] | Complex formation (Nucleic Acid) [%]
COc1cc([C@@H]2c3cc4c(cc3[C@@H](Nc3ccc(F)cc3)[C@H]3CO[C@@H](O)[C@H]23)OCO4)cc(OC)c1O | 50 | 2.2 | 87
COc1cc([C@@H]2c3cc4c(cc3[C@@H](O[C@@H]3O[C@@H]5CO[C@@H](C)O[C@H]5[C@H](O)[C@H]3O)[C@H]3COC(=O)[C@H]23)OCO4)cc(OC)c1O [ETOPOSIDE] |  | 0.2 | 100
COc1cc([C@@H]2c3cc4c(cc3[C@@H](Nc3ccc(F)cc3)[C@H]3CO[C@@H](OC)[C@H]23)OCO4)cc(OC)c1O | > 100 | 5.5 | 66
COc1cc([C@@H]2c3cc4c(cc3[C@@H](Nc3ccc(F)cc3)[C@H]3COC(=O)[C@H]23)OCO4)cc(OC)c1O |  | 0.24 | 213

Now from value to molecule, other results behind:

ID50 [1] [µM] | SMILES | IC50 (KB) [µM] | Complex formation (Nucleic Acid) [%]
50 | COc1cc([C@@H]2c3cc4c(cc3[C@@H](Nc3ccccc3)[C@H]3COC[C@H]23)OCO4)cc(OC)c1O | 2.6 | 139
100 | COc1cc([C@@H]2c3cc4c(cc3[C@@H](Nc3ccccc3)[C@H]3CO[C@@H](OC)[C@H]23)OCO4)cc(OC)c1O | 5.5 | 96
50 | COc1cc([C@@H]2c3cc4c(cc3[C@@H](Nc3ccc(F)cc3)[C@H]3COC[C@H]23)OCO4)cc(OC)c1O | 4.1 | 125
